# 697 NFkB inh – lowers PMA/ionomycin-induced NF-kB signal in 697 B cells. 697 B-cell NF-kB luciferase reporter, 16 h. inhibition, % at 4 µM. actives 0.33% (n = 330,000); in the data active = inhibition above about 35%
# Jurkat NFkB inh – inhibitors of the PMA/ionomycin-induced NF-kB reporter in Jurkat cells; actives 0.53% (n = 330,000); AID 435003; inhibition, % at 4 µM; PMA/ionomycin-induced NF-kB luciferase reporter, luminescence; in the data active = inhibition above about 50%
# Gli-Sufu antag – antagonists of Gli-Sufu signaling; Sufu-KO-LIGHT fibroblasts, Gli luciferase reporter luminescence; inhibition, % at 5 µM; actives 0.74% (n = 340,000); AID 588413;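 active = inhibition above about 55%, limit read from the data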;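 note: 0% = DMSO-treated cells and 100% = wells with medium but no cells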
# Hep lipid drop – hepatic lipid droplet formation modulation; AID 1656; inhibition, % at 6.5 µM; actives 0.4% (n = 240,000); AML12 mouse hepatocytes, oleate lipid droplets, BODIPY imaging;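 active = lipid droplet intensity inhibited by at least 50%, with more than 500 cells counted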
#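 Test system: AML12 mouse liver cells; schedule: overnight exposure; technique: high-content imaging of BODIPY-stained droplets and DAPI nuclei; read-out: % inhibition of corrected integrated BODIPY droplet signal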
# iPSC survival up – increases survival of single human iPS cells; hiPSC single-cell survival, ATPlite luminescence; 100% = ROCK inhibitor wells, 0% = DMSO; actives 0.044% (n = 360,000); survival enhancement, % at 20 µM; in the data active = survival enhancement above about 18%;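 note: cells exposed to compounds for 16 hours before the ATP read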
# TAG inh – reduces triacylglycerol accumulation in H9c2 cells; Nile Red lipid (TAG) fluorescence; cells loaded with 200 µM oleic acid; inhibition, % at 12.5 µM; actives 0.66% (n = 230,000);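 active = pattern-corrected inhibition of lipid staining of at least 50% with the nuclear-stain viability signal not falling by more than 50%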;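 note: 0% = DMSO wells and 100% = triacsin C control wells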
# Jurkat NFkB conf – lowers PMA/ionomycin-induced NF-kB signal in Jurkat cells | Jurkat NF-kB luciferase, 16 h | actives 27% (n = 2,700) | inhibition, % at 4 µM | AID 435020 | shares compounds with Jurkat NFkB inh;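 active = inhibition reaching about 45% at 4 µM in either replicate, limit read from the data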;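 note: plate controls were PMA/ionomycin stimulated DMSO wells for no effect and unstimulated DMSO wells for full effect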
# The depositor's hits bear a star; / = no result given. The list is not random: actives were taken first. Their share in the collection is about 1.8%.
SMILES,697 NFkB inh,Jurkat NFkB inh,Gli-Sufu antag,Hep lipid drop,iPSC survival up,TAG inh,Jurkat NFkB conf
O=C(CNC(=O)c1ccccc1Cl)NCCc1cccs1,12,-1,1,/,-1,-2,/
COC(=O)c1sc2nc3c(cc2c1N)CCCC3,-97,-153,-147,-8,-1,-9,-27
CCN(CC(=O)Nc1c(F)cccc1F)C(=O)c1csc2c1CCCC2,21,-8,-4,/,0,3,/
O=C(Nc1ccccc1)c1nc2ccccc2s1,-131,-205,-100,24,-2,/,-96
Cc1c(C(=O)C(=O)N2c3ccc(F)cc3CCC2C)c2ccccc2n1C (stereo unspecified),-64,65*,27,-60,-1,/,32
Cc1ccc(C(=O)CC2(O)C(=O)N(Cc3ccccc3)c3ccccc32)o1 (stereo unspecified),-5,-13,-10,-10,-4,5,/
COc1ccc(NC(=O)COC(=O)C23CCC(=O)N2c2ccccc2S3)cc1 (stereo unspecified),2,6,0,-3,-1,6,/
CCCC(=O)Nc1ccc(C2C(=O)c3ccccc3C2=O)cc1,-54,-9,13,2,0,19,/
O=C(C1CCCCC1)N1CCN=C1SCc1cccc([N+](=O)[O-])c1,1,-8,-5,9,1,5,/
CCOC1=C2[C@@H](CN(S(=O)(=O)c3ccc(C)cc3)[C@H]2c2ccc(CC)cc2)[C@H]2C(=O)N(C)C(=O)[C@H]2C1,/,/,/,/,0,/,/
COc1ccc(NC(=O)C2CC(=O)N=C(N)S2)cc1 (stereo unspecified),25,-5,-28,11,2,-5,/
CCCC(=O)Nc1c2c(nn1-c1ccc([N+](=O)[O-])cc1)CS(=O)(=O)C2,13,-1,0,/,0,/,/
CCOc1ccc(CC(=O)N2N=C(C)CC2(O)C(F)(F)F)cc1 (stereo unspecified),-17,-16,-7,-18,1,/,/
O=C(CC(Nc1cccc(Cl)c1Cl)C(=O)O)c1ccccc1 (stereo unspecified),-31,-21,1,-4,4,7,/
CCc1ccc([C@H]2[C@@H]3C(=O)C[C@@H]4C(=O)NC(=O)[C@@H]4[C@@H]3CN2S(=O)(=O)c2ccc(C)cc2)cc1,/,/,/,/,-2,/,/
S=C(NCc1cccnc1)c1ccccc1,12,3,-5,/,0,/,/
COc1ccc2c(c1OC)C(=O)N(c1cccc(C(F)(F)F)c1)C2,-119,-164,-61,-7,-3,/,-53
CCOC(=O)/C(=C/c1ccc(OC(F)F)cc1)C1=Nn2c(nnc2-c2ccc(Cl)cc2)SC1,/,/,10,/,-1,106,/
N#CC1=C2SC=C(c3ccc(Br)cc3)N2CCCC1=O,-179,-210,-66,-4,0,1,-88
CCOc1ccc(/C=N/NC(=O)c2cccc3ccccc23)c(OCC)c1,17,-1,-22,0,0,10,/
O=C(Nc1cccc(S(=O)(=O)N2CCCCC2)c1)C1CC1,10,9,1,/,-1,-12,/
Cc1cc2occ(CC(=O)Nc3nnc(C4CC4)s3)c2cc1C,-10,-3,3,3,0,-1,/
COc1cc2sc3ccc(-c4ccc(CN5CCOCC5)cc4)cc3c(=O)c2cc1OC,-99,-9,-11,/,-2,/,/
O=[N+]([O-])c1ccc(O)c(/C=N/Nc2ccc(Cl)nn2)c1,-121,53*,86*,/,-3,-69,78*
CN(C)CCNC(=O)c1cc2sc3ccccc3c2s1,6,-20,-5,9,0,14,/
COc1ccc(N(C)C2=NS(=O)(=O)c3ccccc32)cc1,-73,56*,-5,29,-3,13,39
O=[N+]([O-])c1cccnc1N1CCN(Cc2ccc3c(c2)OCO3)CC1,-12,8,-13,2,-1,3,/
CC(=O)O[C@H]1C(=O)[C@@]2(C)[C@H]([C@H](OC(=O)c3ccccc3)[C@]3(O)C[C@H](OC(=O)[C@H](O)[C@@H](NC(=O)c4ccccc4)c4ccccc4)C(C)=C1C3(C)C)[C@]1(OC(C)=O)CO[C@@H]1C[C@@H]2O,-2,70*,-1,/,-2,56*,68*
Cc1oc2c(c1C(=O)NCc1cccnc1)C(=O)c1ccccc1C2=O,29,88*,80*,-26,/,/,84*
COc1ccc(C(=O)Nc2nc3ccccc3[nH]2)cc1OC,-80,-87,-42,40,-3,/,/

# High-throughput results deposited in PubChem BioAssay by Sanford-Burnham Center for Chemical Genomics.
